Screening data as filed in PubChem BioAssay.
In the library only some 4.6% were active in any assay of this set; here they are far more common.
Calb biofilm kill – mixtures killing C. albicans biofilm; inhibition, % at 7.6 µM; AID 1242; C. albicans biofilm persisters + clotrimazole, fluorescence viability; primary screen in compound mixtures of four per well; hit rate 0.02% among 120,000;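 active = inhibition above 30.3% in the primary screen of four-compound pools, then above 30% when the compound was retested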;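 note: compounds exposed to preformed 24 h biofilms for 48 h; 0% = untreated biofilm control and 100% = clotrimazole plus chlorhexidine kill blank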
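Test system: C. albicans biofilms. Buffer or medium: RPMI/MOPS medium, pH 7.0. Timing: 48 h compound exposure at 37 °C. Technique: Alamar Blue fluorescence. Evaluation: percent inhibition of biofilm viability.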
Hck-Nef inh – inhibitors of human Hck kinase activated by Nef | P08631 | Recombinant Hck-YEEI plus Nef, Z-Lyte FRET kinase assay | inhibition, % at 20 µM | hit rate 0.68% among 220,000 | AID 463187;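 active = Hck-Nef kinase inhibition above about 50%, limit read from the data; inactive = inhibition below that limit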;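 note: 0% = DMSO with Hck plus Nef and 100% = Hck alone without Nef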
Target sequence (P08631 whole entry, looked up): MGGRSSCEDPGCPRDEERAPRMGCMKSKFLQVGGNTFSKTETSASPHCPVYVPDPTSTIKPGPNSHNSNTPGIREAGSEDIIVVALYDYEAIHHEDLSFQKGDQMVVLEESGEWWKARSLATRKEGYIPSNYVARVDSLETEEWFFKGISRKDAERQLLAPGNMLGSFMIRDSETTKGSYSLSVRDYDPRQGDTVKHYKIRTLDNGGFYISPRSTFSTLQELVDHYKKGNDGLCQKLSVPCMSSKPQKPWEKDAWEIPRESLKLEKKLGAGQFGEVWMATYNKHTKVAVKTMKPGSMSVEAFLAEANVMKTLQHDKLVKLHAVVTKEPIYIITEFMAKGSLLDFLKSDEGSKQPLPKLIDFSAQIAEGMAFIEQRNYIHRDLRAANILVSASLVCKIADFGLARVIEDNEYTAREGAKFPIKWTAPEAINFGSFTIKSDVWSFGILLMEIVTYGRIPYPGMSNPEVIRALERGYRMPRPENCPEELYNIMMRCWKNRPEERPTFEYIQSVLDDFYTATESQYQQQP
RAM inhibit – inhibitors of the yeast RAM network; hit rate 1.8% among 190,000; inhibition, % at 50 µM; S. cerevisiae dse1pr::URA3 reporter, 5-FOA growth OD615, 2 d; analog-sensitive cbk1-as2 kinase mutant strain;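 active = inhibition above a set limit, 3 SD over mean compound inhibition, cut at about 8.4% in these data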;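 note: 0% = DMSO-only wells with no growth and 100% = 10 µM 1-NA-PP1 full growth; inhibition rescues growth on 5-FOA so higher OD means more RAM inhibition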
WT yeast gro inh – growth inhibition of WT yeast, mitochondrial fusion screen. hit rate 2.1% among 190,000. inhibition, % at 10 µM. mitochondrial fusion phenotypic screen, WT strain; in the data active = inhibition above about 58%; tested in S. cerevisiae
NCF1 inh – p47phox (human) inhibition | P14598 | p47phox/p22phox peptide binding, fluorescence polarization, 2 h | inhibition, % at 24.7 µM | hit rate 0.53% among 220,000 | AID 1274;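 active = inhibition above about 30%, limit read from the data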;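 note: 0% = p47phox with labelled peptide and 100% = labelled peptide alone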
Arbovirus anti – antivirals against arbovirus infection; hit rate 0.37% among 200,000; inhibition, % at 10 µM; arbovirus infection cell-based antiviral screen; in the data active = inhibition above about 30%
Active calls of the source: *.

CC(C)CCN(CCC(C)C)CC(O)Cn1c2ccccc2c(=O)c2ccccc21 (stereo not given) was read as Calb biofilm kill 24, Hck-Nef inh 117* and NCF1 inh -7.
COc1cccc(-c2nnc(NC(=O)c3cccc(F)c3)o2)c1 was read as Calb biofilm kill 15, Hck-Nef inh 8, WT yeast gro inh 62, NCF1 inh -5 and Arbovirus anti -25.
Screening Fc1cc(F)c(C2SCCN2C(=S)Nc2cccc(C(F)(F)F)c2)c(F)c1 (stereo not given) returned Calb biofilm kill 17, Hck-Nef inh 8 and NCF1 inh -4.
CCOc1ccccc1N1CCN(C(=O)Nc2ccc(F)c(Cl)c2)CC1 was read as Hck-Nef inh 0, RAM inhibit 0, WT yeast gro inh 52, NCF1 inh -8 and Arbovirus anti 4.
`O=C(C1=C[C@@H](C2CCCCC2)C[C@@H](OCc2ccc(CO)cc2)O1)N1CCN(Cc2ccc3c(c2)OCO3)CC1` gave Calb biofilm kill 18, Hck-Nef inh -2, RAM inhibit -1, WT yeast gro inh 76*, NCF1 inh -8 and Arbovirus anti -17.
Fc1ccc(N=C2NN=C(c3cc(F)ccc3F)CS2)cc1 was read as Calb biofilm kill 12, Hck-Nef inh 2, RAM inhibit 2, WT yeast gro inh 80*, NCF1 inh -11 and Arbovirus anti -14.
c1ccc(-c2cc3ccccc3nc2N2CCCC2)cc1 was read as Hck-Nef inh 0, RAM inhibit -1, WT yeast gro inh -8, NCF1 inh -3 and Arbovirus anti 10.
For Cc1cc(-c2nnc(CCC(=O)N3CCN(Cc4cccnc4)CC3)o2)c(C)o1 the results were Calb biofilm kill 11, Hck-Nef inh 8, RAM inhibit 0, WT yeast gro inh -4, NCF1 inh 133* and Arbovirus anti 5.
Cc1ccn2c(NC3CCCC3)c(-c3ccncc3)nc2c1 was read as Calb biofilm kill 35, Hck-Nef inh 21, RAM inhibit 2, WT yeast gro inh 18, NCF1 inh -1 and Arbovirus anti 4.
Screening COc1ccc(-c2cn[nH]c2-c2ccc(OCc3ccc([N+](=O)[O-])cc3)cc2O)cc1OC returned Calb biofilm kill 15, Hck-Nef inh 13 and NCF1 inh 5.
Screening O=C(CSc1nnc(SCc2cccc3ccccc23)s1)N/N=C/c1c[nH]c2ccccc12 returned Calb biofilm kill 11, Hck-Nef inh 3, RAM inhibit 4, WT yeast gro inh -4, NCF1 inh -43 and Arbovirus anti -10.
Screening Cc1cccc(/C(N)=N/OC(=O)COc2ccc(Cl)cc2)c1 returned Calb biofilm kill -8, Hck-Nef inh 21, RAM inhibit 7, WT yeast gro inh 9, NCF1 inh -9 and Arbovirus anti 36*.
`Cc1nn(CCC(N)=S)c2nc(-c3cccs3)cc(C(F)(F)F)c12` gave Calb biofilm kill 21, Hck-Nef inh 1, RAM inhibit 2, WT yeast gro inh 75*, NCF1 inh -10 and Arbovirus anti -15.
`O=c1c2cc(N3CCOCC3)ccc2[nH]c(=S)n1Cc1ccccn1` gave Hck-Nef inh -5, RAM inhibit 2, WT yeast gro inh -2, NCF1 inh -5 and Arbovirus anti -10.
COc1ccc(-n2c(CCc3ccccc3)nnc2SCC(=O)c2ccc(Cl)cc2)cc1 was read as Calb biofilm kill 14, Hck-Nef inh 0, RAM inhibit 3, WT yeast gro inh 51, NCF1 inh -4 and Arbovirus anti -9.
`CCCCSc1cnn(-c2ccccc2)c(=O)c1SCCCC` gave Calb biofilm kill 3, Hck-Nef inh 15, RAM inhibit 2, WT yeast gro inh 64*, NCF1 inh 65* and Arbovirus anti 6.
`COc1ccc(N=C2S/C(=C\c3ccc(OCC(=O)O)cc3)C(=O)N2CCc2c[nH]c3ccccc23)cc1` gave Calb biofilm kill 15, Hck-Nef inh 13, RAM inhibit 4, WT yeast gro inh -13, NCF1 inh -6 and Arbovirus anti 46*.
COc1ccc(OCC(O)CNC(=O)c2sccc2Cl)cc1 (stereo not given) was read as Calb biofilm kill 13, Hck-Nef inh 13 and NCF1 inh -5.
Screening O=C(C[n+]1cn(C(F)F)c2ccccc21)c1ccc(OC(F)F)cc1 returned Calb biofilm kill 12, Hck-Nef inh 33, RAM inhibit 3, WT yeast gro inh 71*, NCF1 inh -10 and Arbovirus anti -7.
